Test system: U2OS
Test: Multiplex assay against U2OS
Type: toxicity, cell-based
Conditions: human
Summary of the method: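 Compound was added to live cells that had been stained at seeding with Hoechst33342, BioTracker Green Microtubule Cytoskeleton Dye, MitoTracker Red and Annexin V Alexa Fluor 680, and imaging followed on a CQ1 microscope at 37°C and 5% CO2. CellPathfinder machine-learning gating divided cells into Hoechst high-intensity objects or normal cells, normal cells into healthy, pyknosed or fragmented nuclei, and pyknosed cells into mitotic or apoptotic. Tubulin, mitochondrial-mass and membrane-permeability phenotypes are per cents of healthy-nucleus cells.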

[1] = 12 h, 1 µM, compound concentration 1 uM, replicate 1
[2] = 12 h, 1 µM, compound concentration 1 uM, replicate 2
[3] = 12 h, 10 µM, compound concentration 10 uM, replicate 1
[4] = 12 h, 10 µM, compound concentration 10 uM, replicate 2
[5] = 24 h, 1 µM, compound concentration 1 uM, replicate 1
[6] = 24 h, 1 µM, compound concentration 1 uM, replicate 2
[7] = 24 h, 10 µM, compound concentration 10 uM, replicate 1
[8] = 24 h, 10 µM, compound concentration 10 uM, replicate 2
[9] = 48 h, 1 µM, compound concentration 1 uM, replicate 1
[10] = 48 h, 1 µM, compound concentration 1 uM, replicate 2
[11] = 48 h, 10 µM, compound concentration 10 uM, replicate 1
[12] = 48 h, 10 µM, compound concentration 10 uM, replicate 2

CC(C)(C)c1ccc(S(=O)(=O)Nc2ccc(Cl)cc2C(=O)c2cc[n+]([O-])cc2)cc1 [VERCIRNON]
Population Apoptotic (%) [1]: 77% | Population Fragmented Nuclei (%) [1]: 28% | Population Healthy Nuclei (%) [1]: 61% | Population Hoechst High Intensity Objects (%) [1]: 1% | Population Membrane Permeable-Phenotype (%) [1]: 8% | Population Mitochondria Different-Phenotype (%) [1]: 5% | Population Mitotic Cells (%) [1]: 22% | Population Normal (%) [1]: 98% | Population Pyknosed Nuclei (%) [1]: 10% | Population Tubulin-Different-Phenotype (%) [1]: 4% | Total Cell Count [1]: 307 | Population Apoptotic (%) [2]: 100% | Population Fragmented Nuclei (%) [2]: 15% | Population Healthy Nuclei (%) [2]: 79% | Population Hoechst High Intensity Objects (%) [2]: 0% | Population Mitochondria Different-Phenotype (%) [2]: 4% | Population Mitotic Cells (%) [2]: 0% | Population Normal (%) [2]: 99% | Population Pyknosed Nuclei (%) [2]: 5% | Population Tubulin-Different-Phenotype (%) [2]: 3% | Total Cell Count [2]: 156 | Population Apoptotic (%) [3]: 77% | Population Fragmented Nuclei (%) [3]: 24% | Population Healthy Nuclei (%) [3]: 68% | Population Hoechst High Intensity Objects (%) [3]: 1% | Population Membrane Permeable-Phenotype (%) [3]: 3% | Population Mitochondria Different-Phenotype (%) [3]: 2% | Population Mitotic Cells (%) [3]: 22% | Population Normal (%) [3]: 98% | Population Pyknosed Nuclei (%) [3]: 6% | Population Tubulin-Different-Phenotype (%) [3]: 1% | Total Cell Count [3]: 266 | Population Apoptotic (%) [4]: 50% | Population Fragmented Nuclei (%) [4]: 21% | Population Healthy Nuclei (%) [4]: 77% | Population Hoechst High Intensity Objects (%) [4]: 0% | Population Membrane Permeable-Phenotype (%) [4]: 15% | Population Mitotic Cells (%) [4]: 50% | Population Normal (%) [4]: 99% | Population Pyknosed Nuclei (%) [4]: 1% | Population Tubulin-Different-Phenotype (%) [4]: 15% | Total Cell Count [4]: 123 | Population Apoptotic (%) [5]: 89% | Population Fragmented Nuclei (%) [5]: 25% | Population Healthy Nuclei (%) [5]: 67% | Population Hoechst High Intensity Objects (%) [5]: 1% | Population Membrane Permeable-Phenotype (%) [5]: 8% | Population Mitochondria Different-Phenotype (%) [5]: 5% | Population Mitotic Cells (%) [5]: 10% | Population Normal (%) [5]: 98% | Population Pyknosed Nuclei (%) [5]: 7% | Population Tubulin-Different-Phenotype (%) [5]: 4% | Total Cell Count [5]: 357 | Population Apoptotic (%) [6]: 92% | Population Fragmented Nuclei (%) [6]: 18% | Population Healthy Nuclei (%) [6]: 74% | Population Hoechst High Intensity Objects (%) [6]: 0% | Population Membrane Permeable-Phenotype (%) [6]: 2% | Population Mitochondria Different-Phenotype (%) [6]: 4% | Population Mitotic Cells (%) [6]: 7% | Population Normal (%) [6]: 99% | Population Tubulin-Different-Phenotype (%) [6]: 2% | Total Cell Count [6]: 183 | Population Apoptotic (%) [7]: 76% | Population Fragmented Nuclei (%) [7]: 21% | Population Healthy Nuclei (%) [7]: 72% | Population Hoechst High Intensity Objects (%) [7]: 2% | Population Membrane Permeable-Phenotype (%) [7]: 1% | Population Mitochondria Different-Phenotype (%) [7]: 1% | Population Mitotic Cells (%) [7]: 23% | Population Normal (%) [7]: 97% | Population Pyknosed Nuclei (%) [7]: 5% | Population Tubulin-Different-Phenotype (%) [7]: 1% | Total Cell Count [7]: 297 | Population Apoptotic (%) [8]: 71% | Population Fragmented Nuclei (%) [8]: 22% | Population Hoechst High Intensity Objects (%) [8]: 1% | Population Membrane Permeable-Phenotype (%) [8]: 13% | Population Mitotic Cells (%) [8]: 28% | Population Normal (%) [8]: 98% | Population Pyknosed Nuclei (%) [8]: 4% | Population Tubulin-Different-Phenotype (%) [8]: 15% | Total Cell Count [8]: 160 | Population Apoptotic (%) [9]: 82% | Population Fragmented Nuclei (%) [9]: 19% | Population Healthy Nuclei (%) [9]: 73% | Population Hoechst High Intensity Objects (%) [9]: 3% | Population Membrane Permeable-Phenotype (%) [9]: 5% | Population Mitochondria Different-Phenotype (%) [9]: 3% | Population Mitotic Cells (%) [9]: 17% | Population Normal (%) [9]: 96% | Population Pyknosed Nuclei (%) [9]: 6% | Population Tubulin-Different-Phenotype (%) [9]: 4% | Total Cell Count [9]: 515 | Population Apoptotic (%) [10]: 84% | Population Fragmented Nuclei (%) [10]: 15% | Population Healthy Nuclei (%) [10]: 75% | Population Hoechst High Intensity Objects (%) [10]: 4% | Population Membrane Permeable-Phenotype (%) [10]: 7% | Population Mitochondria Different-Phenotype (%) [10]: 2% | Population Mitotic Cells (%) [10]: 15% | Population Normal (%) [10]: 95% | Population Pyknosed Nuclei (%) [10]: 9% | Population Tubulin-Different-Phenotype (%) [10]: 2% | Total Cell Count [10]: 296 | Population Apoptotic (%) [11]: 79% | Population Fragmented Nuclei (%) [11]: 18% | Population Healthy Nuclei (%) [11]: 75% | Population Hoechst High Intensity Objects (%) [11]: 1% | Population Membrane Permeable-Phenotype (%) [11]: 2% | Population Mitochondria Different-Phenotype (%) [11]: 1% | Population Mitotic Cells (%) [11]: 20% | Population Normal (%) [11]: 98% | Population Pyknosed Nuclei (%) [11]: 5% | Population Tubulin-Different-Phenotype (%) [11]: 1% | Total Cell Count [11]: 414 | Population Apoptotic (%) [12]: 77% | Population Fragmented Nuclei (%) [12]: 26% | Population Healthy Nuclei (%) [12]: 65% | Population Hoechst High Intensity Objects (%) [12]: 2% | Population Membrane Permeable-Phenotype (%) [12]: 8% | Population Mitochondria Different-Phenotype (%) [12]: 5% | Population Mitotic Cells (%) [12]: 22% | Population Normal (%) [12]: 97% | Population Pyknosed Nuclei (%) [12]: 8% | Population Tubulin-Different-Phenotype (%) [12]: 11% | Total Cell Count [12]: 215

Source: ChEMBL document CHEMBL5058577, “EUbOPEN Chemogenomics Library 2 (Multiplex)” (2022)
